{"data": "Assay results of several laboratories", "cell line": "ACHN", "observed": "cell growth or viability", "note": "Compare with care: the assays were run in different laboratories. pIC50: −log10 of the molar value."}
{"Structure (SMILES)": "S=C([S][Au-][P+](CCCCCC[P+]([Au-][S]C(=S)n1cccn1)(c1ccccc1)c1ccccc1)(c1ccccc1)c1ccccc1)n1cccn1", "measurement": "GI50", "result": "1450 nM"}
{"Structure (SMILES)": "COc1ccc(C(=O)/C=C/c2cc3c(cc2Br)OCO3)cc1S(N)(=O)=O", "method": "SRB", "concentration": "10 µM", "measurement": "inhibition", "result": "123%"}
{"Structure (SMILES)": "Cc1cc(C)n(C(=S)[S][Au][PH](CCCCCC[PH]([Au][S]C(=S)n2nc(C)cc2C)(c2ccccc2)c2ccccc2)(c2ccccc2)c2ccccc2)n1", "measurement": "GI50", "result": "752 nM"}
{"Structure (SMILES)": "COc1ccc(-c2ccc(-c3ccc(C(=N)N)nc3)s2)cc1Cl", "measurement": "GI50", "result": "1770 nM"}
{"Structure (SMILES)": "COc1cccc(Oc2ccccc2NC(=O)CNC(=O)c2cccc3ccccc23)c1", "method": "SRB", "time": "48 h", "measurement": "GI50", "result": "398 nM"}
{"Structure (SMILES)": "COc1cc(-c2ccc(-c3ccc(C(=N)N)nc3)s2)cc(OC)c1OC", "measurement": "GI50", "result": "1730 nM"}
{"Structure (SMILES)": "COc1ccc(C(=O)/C=C/c2ccccc2Br)cc1S(N)(=O)=O", "method": "SRB", "time": "48 h", "measurement": "GI50", "result": "1800 nM"}
{"Structure (SMILES)": "CC1=CC(=O)C(C(C)C)=CC1=O", "method": "CCK-8", "time": "48 h", "measurement": "pIC50", "result": 4.28}
